This is an account of results in ChEMBL document CHEMBL1126160, “Synthesis and structure-activity relationships of 7-diazabicycloalkylquinolones, including danofloxacin, a new quinolone antibacterial agent for veterinary medicine” (J Med Chem, 1992).

One assay relates to Phocaeicola vulgatus. Briefly: In vitro antibacterial activity against anaerobically grown Bacteroides vulgatus (78D029). It counts as functional. Summed up:
(§1)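 Agar dilution MICs. Anaerobic strains were tested on tryptose agar with 5% bovine blood and incubated 48 h at 39 °C in an anaerobe chamber under N2/CO2/H2 (80:10:10).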

The subject of assay [1] is Salmonella enterica. Put plainly: In vitro antibacterial activity against aerobically grown Salmonella choleraesuis (58B015). The assay is classed as functional.
Assay [2] has as its system Escherichia coli. Briefly: The Escherichia coli DNA cleavage endpoint value which is the minimum amount of compound required (micro g/mL) to induce detectable cleavage of supercoiled pBR322 substrate to the linear form (gyrase). The assay is classed as functional. The essentials:
(§2)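 DNA gyrase A and B subunits were purified from E. coli overproducers. About 2 units of holoenzyme were incubated with pBR322 in Tris-HCl pH 7.5 containing MgCl2, spermidine, DTT, 0.2 mM ATP, BSA and tRNA. Drug was added as 2-fold serial dilutions, and reactions ran for 60 min at 25 °C. Reactions were stopped with SDS and proteinase K, then run on agarose and stained with ethidium. The endpoint was the lowest concentration giving detectable linear DNA.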

Another assay has as its system Trueperella pyogenes. Briefly: In vitro antibacterial activity against anaerobically grown Actinomyces pyogenes (14D002). The assay is classed as functional. The essentials: as §1
Assay [3] concerns Bordetella bronchiseptica. Briefly: In vitro antibacterial activity against aerobically grown Bordetella bronchiseptica (73A009). It counts as functional. The essentials: (§3)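 Agar dilution MICs. Aerobic strains were tested on brain heart infusion agar and incubated aerobically at 37 °C for 18–20 h.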
The test system of assay [4] is Staphylococcus aureus. Briefly: In vitro antibacterial activity against aerobically grown Staphylococcus aureus (54B004). It counts as functional. Summed up:
as §3

Assay [5] can be described thus: In vitro evaluation for antibacterial activity against anaerobically grown Treponema hyodysenteriae (94A007). The assay is classed as functional. The following applies: Brachyspira hyodysenteriae.
The test system of assay [6] is Pasteurella multocida. Put plainly: In vitro antibacterial activity against aerobically grown Pasteurella multocida (59A006). The assay is classed as functional. The essentials: as §3
The next assay deals with Clostridium perfringens. Briefly: microbe, parasite or virus in culture. The assay is classed as functional.
For assay [7], the system named is Actinobacillus pleuropneumoniae. Briefly: In vitro antibacterial activity against anaerobically grown Actinobacillus pleuropneumoniae ([…]). The assay is classed as functional. The essentials:
as §1

The test system of assay [8] is Escherichia coli. Put plainly: In vitro antibacterial activity against aerobically grown Escherichia coli (51A538). The assay is classed as functional. Summed up: as §3
The test system of assay [9] is Actinobacillus pleuropneumoniae. Put plainly: Compound was evaluated for minimum against Actinobacillus pleuropneumoniae intramuscular dose administration. As to conditions: im, read-out: MED.
The subject of assay [10] is Mannheimia haemolytica. Put plainly: Compound was evaluated for minimum against Pasteurella haemolytica intramuscular dose administration. It counts as functional. As to conditions: im, read-out: MED. Summed up:
(§4)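 Calf and swine respiratory disease models. Calves received acetic acid intratracheally on the day before and on day 0, then an endotracheal challenge with P. haemolytica B280PA, about 5 × 10^8 cfu/mL. They were dosed im with a 2.5% or 5% solution in sterile water on days 0 and 1 (SID × 2). Pigs weighing 8.5–12.5 kg were challenged intranasally with A. pleuropneumoniae B316HM, 10^9 cfu/mL. They were dosed once within 1 h, either im (1% or 2.5% solution) or by gavage (0.5% solution). MED was the lowest dose giving significant reduction of lung pathology.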

In assay [11] the test system is Actinobacillus pleuropneumoniae. Briefly: Compound was evaluated for minimum effective dose against Actinobacillus pleuropneumonia peroral dose administration. As to conditions: po, read-out: MED. The assay is classed as functional. The essentials:
as §4

The test system of assay [12] is Escherichia coli. Briefly: Escherichia coli DNA cleavage endpoint value which is the minimum amount required (in micro g/mL) to induce detectable cleavage of supercoiled pBR322 substrate to linear form (gyrase). It counts as functional. The following applies: read-out: MIC. Summed up:
as §2

Assay [13] deals with Pasteurella multocida. Put plainly: In vivo protective dose was evaluated Pasteurella multocida (59A006) in mouse(sc). The assay is classed as functional. The following applies: read-out: PD50. Summed up: (§5)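 Female CF-1 mice (15 g), groups of 10, challenged ip with 0.5 mL bacterial suspension (P. multocida 59A006 or E. coli 51A266 at 3.0 × 10^8 cfu/mL; S. choleraesuis 58B010 at 8.5 × 10^2 cfu/mL). Drug given sc or po at 30 min, 4 h and 24 h after challenge; survival recorded at 96 h; PD50 by probit analysis.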

The test system of assay [14] is Escherichia coli. Put plainly: In vivo protective dose was evaluated against Escherichia coli (51A266) in mouse(sc). The assay is classed as functional. The following applies: read-out: PD50. The essentials: as §5
The subject of assay [15] is Pasteurella multocida. Briefly: In vivo protective dose was evaluated Pasteurella multocida (59A006) in mouse(po). The assay is classed as functional. The following applies: read-out: PD50. Summed up:
as §5

Assay [16] is described as follows: In vitro antibacterial activity against Aerobically grown Pasteurella haemolytica (59B018). The assay is classed as functional. The following applies: Mannheimia haemolytica. Summed up:
as §3

Assay [17] concerns Actinobacillus pleuropneumoniae. Put plainly: Compound was evaluated for minimum effective dose Actinobacillus pleuropneumonia, peroral dose administration. The assay is classed as functional. The following applies: po, read-out: MED. Summed up: as §4
In assay [18] the test system is Escherichia coli. Put plainly: In vivo protective dose was evaluated against Escherichia coli (51A266) in mouse(po). The assay is classed as functional. As to conditions: read-out: PD50. Summed up:
as §5

The test system of assay [19] is Pasteurella multocida. Put plainly: In vivo protective dose was evaluated against Pasteurella multocida (59A006) in mouse(po). The assay is classed as functional. The following applies: read-out: PD50. Summed up: as §5
Assay [20] relates to Mannheimia haemolytica. Put plainly: Dose was evaluated for minimum effective dose Pasteurella haemolytica, intramuscular dose administration. The assay is classed as functional. As to conditions: im, read-out: MED. Summed up:
as §4

Assay [21] deals with Salmonella enterica. Briefly: In vivo protective dose was evaluated against Salmonella choleraesuis (58B010) in mouse(po). It counts as functional. As to conditions: read-out: PD50. Summed up: as §5
Assay [22] deals with Actinobacillus pleuropneumoniae. Put plainly: Dose was evaluated for minimum effective dose actinobacillus pleuropneumonia, intramuscular dose administration. As to conditions: im, read-out: MED.
Assay [23] relates to Escherichia coli. Put plainly: In vitro antibacterial activity against Aerobically grown Escherichia coli (51A538). It counts as functional. The essentials: as §3
The subject of assay [24] is Pasteurella multocida. Briefly: In vitro antibacterial activity against Aerobically grown Pasteurella multocida (59A006). The assay is classed as functional. The essentials:
as §3

In assay [25] the test system is Salmonella enterica. Briefly: In vitro antibacterial activity against Aerobically grown Salmonella choleraesuis (58B015). The assay is classed as functional.
For assay [26], the system named is Bordetella bronchiseptica. Briefly: In vitro antibacterial activity against Aerobically grown Bordetella bronchiseptica (73A009). The assay is classed as functional. The essentials: as §3
For assay [27], the system named is Staphylococcus aureus. Briefly: In vitro antibacterial activity against Aerobically grown Staphylococcus aureus (54B004). The assay is classed as functional. Summed up: as §3

Values after ≈ are worked out from the molar mass of the structure shown. Where only a bound is given, the exact number is not on record here.

Take `CN1C[C@@H]2C[C@H]1CN2c1c(F)cc2c(=O)c(C(=O)O)cn(C3CC3)c2c1Cl`: the MIC against Phocaeicola vulgatus is 0.78 µg/mL (≈ 1.99 µM); against Salmonella enterica [1], < 0.05 µg/mL; against Escherichia coli [2] it was 0.19 µg/mL (≈ 0.485 µM); against Trueperella pyogenes, 0.39 µg/mL (≈ 0.995 µM); in assay [3], 0.39 µg/mL (≈ 0.995 µM); in the assay with Staphylococcus aureus [4] it was 0.1 µg/mL (≈ 0.255 µM). In addition, the MIC in assay [5] was 6.25 µg/mL (≈ 16 µM); in the assay with Pasteurella multocida [6], < 0.05 µg/mL; against Clostridium perfringens, 0.2 µg/mL (≈ 0.51 µM); in assay [7], < 0.05 µg/mL; in the assay with Escherichia coli [8], < 0.05 µg/mL.
As to `CCn1cc(C(=O)O)c(=O)c2cc(F)c(N3C[C@H]4CC[C@@H](C3)N4C)cc21`, the figures for the minimal effective dose (in [9]; in the assay on Mannheimia haemolytica [10]; in [11]) were 0.6 mg/kg, 1.2 mg/kg and 5 mg/kg, respectively. The MIC is > 3.13 µg/mL against Phocaeicola vulgatus; 0.78 µg/mL (≈ 2.17 µM) against Salmonella enterica [1]; > 3.13 µg/mL with Trueperella pyogenes; > 1.56 µg/mL in assay [3]; 0.2 µg/mL (≈ 0.556 µM) against Staphylococcus aureus [4]; 3.13 µg/mL (≈ 8.71 µM) in [5]. Further, the MIC with Pasteurella multocida [6] came out at 0.2 µg/mL (≈ 0.556 µM); against Clostridium perfringens it was 0.39 µg/mL (≈ 1.09 µM); in assay [16] it was 0.39 µg/mL (≈ 1.09 µM); in assay [7], 0.78 µg/mL (≈ 2.17 µM); with Escherichia coli [8] it was 0.78 µg/mL (≈ 2.17 µM). Besides, the minimum concentration inducing gyrase-mediated DNA cleavage in the assay with Escherichia coli [12] came out at 3.12 µg/mL. The ED50 in the assay on Pasteurella multocida [13] amounted to 1.31 mg/kg; in the assay with Escherichia coli [14] it was 2.23 mg/kg; in the assay on Pasteurella multocida [15], 2.21 mg/kg.
As to `CN1C[C@@H]2C[C@H]1CN2c1cc2c(cc1F)c(=O)c(C(=O)O)cn2C1CC1` [DANOFLOXACIN], the minimal effective dose in [17] was 0.6 mg/kg; in the assay on Mannheimia haemolytica [20], 0.15 mg/kg; in assay [22] it was 0.15 mg/kg. The ED50 is 0.4 mg/kg with Escherichia coli [18], 0.31 mg/kg in the assay with Pasteurella multocida [19] and 1.12 mg/kg in the assay on Salmonella enterica [21]. Besides, the MIC against Phocaeicola vulgatus was 3.13 µg/mL (≈ 8.76 µM); with Salmonella enterica [1], 0.05 µg/mL (≈ 0.14 µM); against Trueperella pyogenes, > 3.13 µg/mL; in assay [3] it was 0.78 µg/mL (≈ 2.18 µM); with Staphylococcus aureus [4], 0.39 µg/mL (≈ 1.09 µM); in assay [5], 0.39 µg/mL (≈ 1.09 µM). Further, the MIC with Pasteurella multocida [6] is 0.01 µg/mL (≈ 0.028 µM); with Clostridium perfringens it was 0.2 µg/mL (≈ 0.56 µM); in [16] it was 0.05 µg/mL (≈ 0.14 µM); in [7] it was 0.05 µg/mL (≈ 0.14 µM); against Escherichia coli [8], 0.05 µg/mL (≈ 0.14 µM). Also, the minimum concentration inducing gyrase-mediated DNA cleavage in the assay on Escherichia coli [12] was 0.78 µg/mL.
As to `CN1C[C@@H]2C[C@H]1CN2c1c(F)cc2c(=O)c(C(=O)O)cn(-c3ccc(F)cc3)c2c1Cl`, the MIC was > 3.13 µg/mL against Phocaeicola vulgatus; 0.78 µg/mL (≈ 1.75 µM) against Escherichia coli [23]; 0.05 µg/mL (≈ 0.112 µM) with Pasteurella multocida [24]; > 3.13 µg/mL with Trueperella pyogenes; 1.56 µg/mL (≈ 3.5 µM) in the assay on Salmonella enterica [25]; > 1.56 µg/mL in [26]. In addition, the MIC in the assay with Staphylococcus aureus [27] is 0.78 µg/mL (≈ 1.75 µM); in assay [5], > 3.13 µg/mL; in the assay on Clostridium perfringens it was 0.78 µg/mL (≈ 1.75 µM); in assay [16], 0.78 µg/mL (≈ 1.75 µM); in [7], 0.78 µg/mL (≈ 1.75 µM). In addition, in the assay with Escherichia coli [12], the minimum concentration inducing gyrase-mediated DNA cleavage was found to be 1.56 µg/mL.
